# Hits are enriched below; roughly 2.9% of the tested compounds scored in any of these assays.
# ABHD4 inh: inhibitors of mouse ABHD4. purified mABHD4, FP-Rh probe fluorescence polarization. inhibition, % at 8.92 µM. 0.54% of 370,000 active. AID 720543;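 active = inhibition exceeding the mean over every tested compound plus 3 SD, cut at about 30% in these data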
#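 Assay system: mouse ABHD4 enzyme, wild type / Also added: fluorescent activity-based probe FP-Rh / Doses: single nominal dose of 8.92 µM, 0.89% DMSO final / Timing: 45 min compound pre-incubation plus 60 min probe step, 25 °C / Signal: FP readout, ex 525 nm / em 598 nm / Control set: S159A mutant/DMSO as 100%, compound-well median as 0%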
# PRMT1 inh: blocks human protein arginine methyltransferase 1; recombinant PRMT1, activity-based probe fluorescence polarization; inhibition, % at 2.79 µM; 1.3% of 370,000 active; AID 652257;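 active = inhibition above about 21% made by adding two undisclosed values, limit read from the data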
# Target sequence (Q99873 whole entry, looked up): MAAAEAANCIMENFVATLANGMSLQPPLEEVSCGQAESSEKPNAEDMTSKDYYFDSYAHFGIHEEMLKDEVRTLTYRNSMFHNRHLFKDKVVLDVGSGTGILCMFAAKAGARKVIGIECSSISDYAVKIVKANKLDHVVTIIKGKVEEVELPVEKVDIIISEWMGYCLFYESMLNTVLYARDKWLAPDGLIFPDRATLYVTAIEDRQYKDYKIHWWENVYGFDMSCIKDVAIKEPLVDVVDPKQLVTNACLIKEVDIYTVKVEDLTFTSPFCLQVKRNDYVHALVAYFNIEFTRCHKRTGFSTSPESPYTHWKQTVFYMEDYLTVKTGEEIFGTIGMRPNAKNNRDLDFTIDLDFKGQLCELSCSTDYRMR
# HTRA1 inhibitor: HTRA1 (human) protease inhibition | recombinant HTRA1, FP-rhodamine activity-based probe, fluorescence polarization | inhibition, % at 5.96 µM | 0.5% of 340,000 active; in the data active = inhibition above about 36%
# PAD4 FP inh: blocks human protein arginine deiminase 4; Q9UM07; recombinant PAD4, RCA probe fluorescence polarization; inhibition, % at 6.36 µM; 0.41% of 330,000 active; AID 485272;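 active = percent inhibition above a cutoff equal to the mean of all tested compounds plus 3 SD, cut at about 15% in these data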
# SIAE inh: human SIAE inhibition, primary screen. 0.69% of 370,000 active. SIAE FP-Rh probe binding, fluorescence polarization. inhibition, % at 9.66 µM. Q9HAT2;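 active = inhibition above a cutoff: mean of compounds within the control limits plus 3 SD of those, cut at about 17% in these data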
# TCR-CD3 inh: blocks the human TCR-CD3 interaction. TAMRA-labeled TCR probe fluorescence, biochemical. inhibition, % at 9.4 µM. 0.37% of 360,000 active; in the data active = inhibition above about 19%;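 note: recombinant mutant TCR 2C K166C tagged with TAMRA read by polarization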
# ABHD4 confirm: ABHD4 (mouse) inhibition, FP confirmation | shares compounds with ABHD4 inh | purified mABHD4, FP-Rh probe fluorescence polarization | inhibition, % at 8.92 µM | 55% of 1,800 active;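 active = mean inhibition across replicates above the hit cutoff set in the primary screen, cut at about 30% in these data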
# SIAE inh conf: confirmation of human SIAE inhibitors | inhibition, % at 9.66 µM | 13% of 2,300 active | shares compounds with SIAE inh | SIAE FP-Rh activity-based probe, fluorescence polarization;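 active = mean inhibition of the replicates above the hit cutoff set in the primary screen, cut at about 17% in these data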;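 note: inhibitors lower polarization as more probe stays unbound to SIAE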
# Hits are given with their value; n = inactive; x = no result given; ! = not active in a repeat.
SMILES,ABHD4 inh,PRMT1 inh,HTRA1 inhibitor,PAD4 FP inh,SIAE inh,TCR-CD3 inh,ABHD4 confirm,SIAE inh conf
O=S1(=O)CC2c3ccc(F)cc3CN2CN1Cc1ccccc1 (centres undefined),n,n,x,x,n,x,x,x
O=[N+]([O-])c1ccc(N/N=C/c2ccccc2O)cc1,n,n,n,n,40,n,x,n
COc1cccc(NC(=S)Nc2ccc(O)cc2)c1,34,n,n,n,17,n,n,n
C=CCn1c(O)c(C2=c3ccccc3=NC2=O)sc1=Nc1ccc(O)cc1,35,n,n,n,21,n,73,n
C[C@H]1C2CC(OC(=O)Nc3cccc(C(F)(F)F)c3)C(C2)[C@H]2CCCCN21 (some centres undefined),n,n,x,x,n,x,x,x
Nc1ccc2ccc(O)cc2c1,40,n,n,x,19,n,33,n
COC(=O)c1cc(-c2cc(Cl)cc(Cl)c2)c(=O)n2c1CCC2,n,n,x,x,n,x,x,x
Cc1ccc(-n2c3c(cc(C(=O)NCCCN4CCOCC4)c2=O)C(=O)CC(C)(C)C3)cc1,n,n,n,n,19,n,x,n
Cc1c(/C=N/Nc2nc3ccccc3[nH]2)c2ccccc2n1C,41,n,n,n,40,n,70,20
O=C(O)c1cccc(-n2cccc2/C=C2/NC(=O)N(c3cccc(Cl)c3)C2=O)c1,n,n,n,n,n,n,x,x
Oc1ccccc1/C=N/NC(=S)NC1CC2CCC1C2 (centres undefined),n,n,n,n,n,n,x,x
Cc1nn(-c2ccccc2)c(C)c1/C=N/Nc1nc2ccccc2[nH]1,42,n,n,n,24,n,56,37
O=C1NN(c2cccc(Br)c2)C(=O)/C1=C\c1ccc(O)cc1,37,n,n,n,19,n,41,n
O=S1(=O)c2ccc(N3CCSCC3)cc2Oc2ccccc2CN1Cc1cn(Cc2ccc(Cl)cc2)nn1,n,n,x,x,n,x,x,x
N#CCC[C@@H]1CC[C@]2(CCCN(S(=O)(=O)c3ccccc3)C2)O1,n,n,x,x,n,x,x,x
COc1cc(/C=N/Nc2nc3ccccc3[nH]2)cc(OC)c1O,38,n,n,n,18,n,n,n
COc1ccc(/C=N/N2C(=O)c3ccccc3C2=O)cc1,n,n,n,n,n,n,x,x
CN(CCO)c1cccc2c1S(=O)(=O)N(Cc1cn(Cc3ccccc3C(F)(F)F)nn1)Cc1ccccc1O2,n,n,x,x,n,x,x,x
O=C(NCc1ccccc1)[C@@H]1CCCN1C(=O)[C@H]1CCCN1C(=O)N1CCCCC1,n,n,x,x,n,n,x,x
O=S(=O)(Nc1ccc(O)c2ncccc12)c1ccccc1F,39,n,x,x,29,29,42,n
COC(=O)c1ccc(CC(=O)c2c(C)cc(O)cc2O)o1,38,24,n,n,24,n,n,n
CCCCNc1c(-c2ccc(OC)c(SC(C)CC)c2)nc2cc(C)ccn12 (centres undefined),44,n,n,n,18!,n,65,n
CCN(CC)C(=O)CC[C@@H]1CC[C@]2(CCCN(S(=O)(=O)c3ccccc3)C2)O1,n,n,x,x,n,x,x,x
COc1ccc2[nH]c3c(NCCC4=CCCCC4)ncnc3c2c1,39,n,n,x,50,n,61,45
CN1Cc2nnn(CC3CCCCC3)c2-c2ccccc2S1(=O)=O,n,n,x,x,n,x,x,x
SMILES,ABHD4 inh,PRMT1 inh,HTRA1 inhibitor,PAD4 FP inh,SIAE inh,TCR-CD3 inh,ABHD4 confirm,SIAE inh conf
COc1ccc(C2=CC(=O)OC3(CCCCC3)O2)cc1,n,n,n,n,19,n,x,n
Clc1ccc2c(N/N=C/c3cccc(Br)c3)ccnc2c1,32,n,n,n,27,n,31,35
CCOc1cccc(-c2nn3c(-c4cccc(C)c4)nnc3s2)c1,n,n,x,x,n,x,x,x
CCCC#C/C(CCC)=C1\c2ccccc2C(=O)N1c1ccccc1,n,n,x,x,n,n,x,x
COC(=O)[C@]12C[C@H](CC(=O)N3CCCCC3)C(=O)N(Cc3cccc4ccccc34)C1=C[C@H](C1CCCC1)O[C@@H]2C,n,n,x,x,n,x,x,x
COC(=O)[C@]12C[C@H](CC(=O)N3CCCC3)C(=O)N(CCc3ccc(OC)c(OC)c3)C1=C[C@H](COCc1ccccc1)O[C@@H]2C,n,n,x,x,n,x,x,x
O=C(O)CSc1c2c(nc3cc(C(=O)N4CCOCC4)ccc13)CCCC2,n,n,n,n,27,n,x,n
Oc1ccc(Nc2ccc3ccccc3c2)cc1,39,n,x,x,20,n,56,n
O=C(CCc1ccccc1)N[C@H]1[C@H](OCc2ccccc2)CCC[C@@]12C(=O)N(Cc1ccccc1)c1ccc(-c3ccccn3)cc12,n,n,x,x,n,x,x,x
O=C(CSc1nnc(-c2ccccc2)n1-c1ccc(Cl)cc1)Nc1cccc2ccccc12,n,n,x,x,n,x,x,x
O=C(CCc1ccccc1)N/N=C/c1cc(Br)ccc1O,n,n,n,n,n,n,x,x
O=C(N/N=C/c1c(O)n(Cc2ccccc2)c(=O)c2ccccc12)c1cccnc1,62,n,n,n,26,n,73,n
Cc1ccc(NC(=O)CN2C(=O)S/C(=C/c3ccc(O)c([N+](=O)[O-])c3)C2=O)cc1C,51,n,n,x,25,n,63,n
CC(=O)Oc1ccc2c(=O)c(Oc3ccccc3)coc2c1OC(C)=O,37,n,n,n,20,n,n,n
O=C(Nc1ccccc1)Nc1nc2ncccn2c1-c1ccc(C(F)(F)F)cc1,n,n,x,x,n,x,x,x
N=C1S/C(=C\c2ccco2)C(=O)N1c1ccc2c(c1)OCO2,34,n,n,n,21,n,n,n
COC(=O)c1ccc(=O)c2nc3/c(=C/O)c(O)cc(=O)c3[nH]c12,57,29,61,n,47,140,59,28
COc1ccc(Cn2c(O)c(/C=N/NC(=O)c3cccnc3)c3ccccc3c2=O)cc1,31,n,n,x,29,n,45,n
Cc1[nH]c2ccccc2c1N=Nc1ccccc1C(=O)O,56,n,n,n,34,n,69,n
COC(=O)[C@]12C[C@H](CC(=O)NCCc3ccccc3OC)C(=O)N(CCC3=CCCCC3)C1=C[C@H](C(C)C)O[C@@H]2C1CC1,n,n,x,x,n,x,x,x
CC(C)C[C@@H]1COc2cc(Br)ccc2S(=O)(=O)N1Cc1cn(Cc2ccco2)nn1,n,n,x,x,n,x,x,x
Cc1ccc2c(c1)c1c(n2C)C(C(N)=O)CCC1 (centres undefined),n,n,n,n,n,n,x,x
C/C(=N/Nc1ccnc2cc(Cl)ccc12)c1ccc(N)cc1,30,n,n,n,23,n,33,n
Cc1sc(NC(=O)c2ccccc2)c(C(=O)NC(C)C)c1C,n,n,n,n,n,n,x,x
CCOc1ccc(S(=O)(=O)N(C(=O)c2ccco2)c2cc3sc(=O)oc3c3ccccc23)cc1,42,93,n,n,18,n,n,n
CCCOc1ccc2c(c1)C(=NN=C(N)N)c1cc(OCCC)ccc1-2,38,n,n,n,18,n,51,n
